Tests used:
[1] = molecular target: T1, Cholecystokinin receptor type A (Homo sapiens, UniProt P32238); assay: Agonist activity at human CCK1 receptor; type: functional
T1 sequence (P32238 whole entry): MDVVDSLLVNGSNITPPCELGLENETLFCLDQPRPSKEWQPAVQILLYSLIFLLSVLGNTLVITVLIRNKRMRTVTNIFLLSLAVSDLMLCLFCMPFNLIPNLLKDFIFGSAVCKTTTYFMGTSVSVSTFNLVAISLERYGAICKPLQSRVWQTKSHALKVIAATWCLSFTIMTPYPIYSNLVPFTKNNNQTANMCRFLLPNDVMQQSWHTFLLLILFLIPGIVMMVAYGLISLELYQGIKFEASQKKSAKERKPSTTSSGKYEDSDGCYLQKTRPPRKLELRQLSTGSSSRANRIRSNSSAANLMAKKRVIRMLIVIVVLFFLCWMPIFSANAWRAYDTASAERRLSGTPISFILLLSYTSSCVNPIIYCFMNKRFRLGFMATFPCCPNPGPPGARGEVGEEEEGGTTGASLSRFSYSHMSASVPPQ
In short: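 Human CCK1 receptor agonism measured in a CCK_IP3 functional assay with NFAT read-out. Values are means of ≥3 experiments, with standard deviations <75% of the average.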

[2] = molecular target: T2, Cholecystokinin receptor type A (Homo sapiens) (UniProt P32238); assay: Agonist activity at human CCK1 receptor relative to cholecystokinin 8; type: functional
T2 sequence (whole entry): T1 sequence (P32238 whole entry)

[3] = molecular target: T1, Cholecystokinin receptor type A; assay: Inhibition of human CCK1 receptor
[4] = molecular target: T3, Cholecystokinin receptor type A (Mus musculus) (UniProt O08786); assay: Agonist activity at mouse CCK1 receptor relative to cholecystokinin 8; type: functional
T3 sequence (whole entry): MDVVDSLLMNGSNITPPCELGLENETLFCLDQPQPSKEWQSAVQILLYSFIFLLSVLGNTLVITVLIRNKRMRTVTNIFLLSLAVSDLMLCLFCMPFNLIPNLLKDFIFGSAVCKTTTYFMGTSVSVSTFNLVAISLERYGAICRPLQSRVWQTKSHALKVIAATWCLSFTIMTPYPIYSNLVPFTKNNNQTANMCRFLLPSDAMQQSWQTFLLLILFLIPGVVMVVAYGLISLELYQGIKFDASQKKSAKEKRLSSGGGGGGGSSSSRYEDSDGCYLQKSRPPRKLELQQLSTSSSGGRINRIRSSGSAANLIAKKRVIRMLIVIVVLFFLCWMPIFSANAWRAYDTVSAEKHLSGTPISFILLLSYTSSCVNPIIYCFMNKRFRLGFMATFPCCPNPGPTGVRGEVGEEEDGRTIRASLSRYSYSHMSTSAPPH

Mus musculus [5] = assay: Suppression of 18 hrs overnight food intake in mouse at 3 mg/kg, po relative to control; type: functional
In short: (§1)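 Lean mice were dosed orally in 10% Tw80 in water. Overnight food intake was measured and expressed relative to vehicle-dosed mice.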

[6] = molecular target: T4, Cholecystokinin receptor type A (Mus musculus, UniProt O08786); assay: Agonist activity at mouse CCK1 receptor; type: functional
T4 sequence (O08786 whole entry): T3 sequence (whole entry)
In short: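 Mouse CCK1 receptor agonism measured in a CCK_IP3 functional assay in K1 cells. Values are means of ≥3 experiments, with standard deviations <75% of the average.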

[7] = Half life in mouse at 1 mg/kg, iv and 10 mg/kg, po; type: ADME, organism-based; conditions: in vivo
[8] = Volume of distribution in mouse at 1 mg/kg, iv and 10 mg/kg, po; type: ADME, organism-based; conditions: in vivo
[9] = Cmax in mouse at 10 mg/kg, po; type: ADME, organism-based; set-up: dose 10 mg/kg, route oral; conditions: in vivo
[10] = Tmax in mouse at 1 mg/kg, iv and 10 mg/kg, po; type: ADME, organism-based; conditions: in vivo
Mus musculus [11] = assay: Oral bioavailability in mouse at 10 mg/kg; type: ADME, organism-based; conditions: in vivo
Mus musculus [12] = assay: AUC in mouse at 10 mg/kg, po; type: ADME, organism-based, Plasma; set-up: dose 10 mg/kg, route oral; conditions: in vivo
Mus musculus [13] = assay: Suppression of 18 hrs overnight food intake in mouse at 0.3 mg/kg, po relative to control; type: functional; in short: as §1
Mus musculus [14] = species: Mus musculus; assay: Gastrointestinal toxicity in wild type mouse; type: organism-based; conditions: in vivo
Mus musculus [15] = species: Mus musculus; assay: Gastrointestinal toxicity in CCK1 receptor deficient mouse; type: organism-based; conditions: in vivo
Mus musculus [16] = assay: Suppression of 48 hrs overnight food intake in wild type mouse at 3 mg/kg, po relative to control; type: functional
In short: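 Wild-type and CCK1R^-/- mice received an oral dose of 3 mpk. Food intake was measured at 18 h and 48 h and compared with vehicle.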

Row | SMILES | EC50 [1] [nM] | Activity [2] [%] | IC50 [3] [nM] | other results
1 | CCOc1cccc(-n2cc(C(=O)N3CCN(c4cnc5ccccc5c4)C[C@@H]3CNC(C)=O)nc2-c2ccc(C)cc2)c1 | 0.1 | 91 | 0.25 | 
2 | CCOc1cccc(-n2cc(C(=O)N3CCN(c4cnc5ccccc5c4)C[C@H]3COC(C)=O)nc2-c2ccc(C)cc2)c1 | 0.77 | 118 | 0.47 | 
3 | CCOc1cccc(-n2cc(C(=O)N3CCN(c4cnc5ccccc5c4)C[C@H]3CNC(C)=O)nc2-c2ccc(C)cc2)c1 | 0.097 | 104 | 0.39 | 
4 | CCOc1cccc(-n2cc(C(=O)N3CCN(c4cnc5ccccc5c4)C[C@@H]3COC(C)=O)nc2-c2ccc(C)cc2)c1 | 0.25 | 104 | 0.24 | 
5 | CCOc1cccc(-n2cc(C(=O)N3CCN(c4cnc5ccccc5c4)C[C@@H]3CNS(C)(=O)=O)nc2-c2ccc(C)cc2)c1 | 0.21 | 100 | 0.43 | 
6 | CCOc1cccc(-n2cc(C(=O)N3CCN(c4cc(C(=O)O)c5ccccc5c4)CC3)nc2-c2ccc(C)cc2)c1 |  |  |  | Activity [4]: 103%; Tmax [10]: 6.7 h; AUC (Mus musculus [12]): 0.39 µM·h; Activity (Mus musculus [13]): 18%; Activity (Mus musculus [5]): 82%
7 | CCOc1cccc(-n2cc(C(=O)N3CCN(c4cnc5ccccc5c4)C[C@H]3CNS(C)(=O)=O)nc2-c2ccc(C)cc2)c1 | 0.46 | 117 | 0.73 | 
8 | CCOc1cccc(-n2cc(C(=O)N3CCN(c4cnc5ccccc5c4)C[C@H]3C(=O)NC(C)C)nc2-c2ccc(C)cc2)c1 | 0.14 | 102 | 0.24 | 
9 | CCOc1cccc(-n2cc(C(=O)N3CCN(c4cnc5ccccc5c4)C[C@@H]3C(=O)NC(C)C)nc2-c2ccc(C)cc2)c1 | 0.18 | 87 | 0.21 | 
10 | CCOc1cccc(-n2cc(C(=O)N3CCN(c4cnc5ccccc5c4)C[C@@H]3COCC(=O)O)nc2-c2ccc(C)cc2)c1 | 0.097 | 96 | 0.039 | Activity [4]: 84%; EC50 [6]: 0.5 nM
11 | CCOc1cccc(-n2cc(C(=O)N3CCN(c4cnc5ccccc5c4)C[C@H]3C(=O)NCC(=O)O)nc2-c2ccc(C)cc2)c1 | 0.089 | 82 | 0.018 | Activity [4]: 99%; EC50 [6]: 0.11 nM
12 | CCOc1cccc(-n2cc(C(=O)N3CCN(c4cnc5ccccc5c4)C[C@H]3COCC(=O)O)nc2-c2ccc(C)cc2)c1 | 0.065 | 93 | 0.052 | 

More lines, main results first:

Row | EC50 [1] [nM] | Activity [2] [%] | IC50 [3] [nM] | SMILES | other results
13 | 0.1 | 97 | 0.067 | CCOc1cccc(-n2cc(C(=O)N3CCN(c4cc(C(=O)O)c5ccccc5c4)C[C@H]3CNS(C)(=O)=O)nc2-c2ccc(C)cc2F)c1 | 
14 | 0.033 | 70 | 0.058 | CCOc1cccc(-n2cc(C(=O)N3CCN(c4cc(C(=O)O)c5ccccc5c4)C[C@H]3CNC(C)=O)nc2-c2ccc(C)cc2F)c1 | Activity [4]: 77%; Activity (Mus musculus [5]): 18%; EC50 [6]: 0.13 nM
15 | 0.053 | 103 | 0.016 | CCOc1cccc(-n2cc(C(=O)N3CCN(c4cc(C(=O)O)c5ccccc5c4)C[C@H]3C(=O)NC(C)C)nc2-c2ccc(C)cc2)c1 | half-life [7]: 2.5 h; Vd [8]: 3.7 L/kg; Cmax [9]: 180 nM; Activity [4]: 110%; Tmax [10]: 5.5 h; F (Mus musculus [11]): 11%; AUC (Mus musculus [12]): 0.15 µM·h; Activity (Mus musculus [13]): 19%; Activity (Mus musculus [5]): 45%; EC50 [6]: 0.11 nM
16 | 0.034 | 106 | 0.041 | CCOc1cccc(-n2cc(C(=O)N3CCN(c4cc(C(=O)O)c5ccccc5c4)C[C@H]3COCC(=O)O)nc2-c2ccc(C)cc2F)c1 | 
17 | 0.097 | 85 | 0.14 | CCOc1cccc(-n2cc(C(=O)N3CCN(c4cc(C(=O)O)c5ccccc5c4)C[C@@H]3COCC(=O)O)nc2-c2ccc(C)cc2)c1 | 
18 | 0.074 | 90 | 0.097 | CCOc1cccc(-n2cc(C(=O)N3CCN(c4cc(C(=O)O)c5ccccc5c4)C[C@H]3CNC(=O)NC)nc2-c2ccc(C)cc2F)c1 | 
19 | 0.055 |  | 0.04 | CCOc1cccc(-n2cc(C(=O)N3CCN(c4cc(C(=O)O)c5ccccc5c4)CC3)nc2-c2ccc(C)cc2F)c1 | Activity [4]: 56%; Tmax [10]: 0.6 h; AUC (Mus musculus [12]): 0.61 µM·h; Activity (Mus musculus [13]): 13%; Activity (Mus musculus [5]): 86%
20 | 0.071 | 94 | 0.01 | CCOc1cccc(-n2cc(C(=O)N3CCN(c4cc(C(=O)O)c5ccccc5c4)C[C@H]3C(=O)NC(C)C)nc2-c2ccc(C)cc2F)c1 | half-life [7]: 2.3 h; Vd [8]: 0.42 L/kg; Cmax [9]: 180 nM; Activity (Mus musculus [14]): Toxic; Activity [4]: 94%; Tmax [10]: 8 h; Activity (Mus musculus [15]): Non-toxic; Activity (Mus musculus [16]): 85%; F (Mus musculus [11]): 4%; AUC (Mus musculus [12]): 0.1 µM·h; Activity (Mus musculus [13]): 32%; Activity (Mus musculus [5]): 92%; EC50 [6]: 0.034 nM
21 | 0.16 | 70 | 0.56 | CCOc1cccc(-n2cc(C(=O)N3CCN(c4cnc5ccccc5c4)C[C@@H]3CNC(=O)NC)nc2-c2ccc(C)cc2)c1 | 
22 | 0.04 | 67 | 0.08 | CCOc1cccc(-n2cc(C(=O)N3CCN(c4cc(C(=O)O)c5ccccc5c4)C[C@@H]3CNC(C)=O)nc2-c2ccc(C)cc2)c1 | 
23 | 0.095 | 72 | 0.12 | CCOc1cccc(-n2cc(C(=O)N3CCN(c4cc(C(=O)O)c5ccccc5c4)C[C@@H]3CNS(C)(=O)=O)nc2-c2ccc(C)cc2)c1 | 
24 | 0.082 | 94 | 0.11 | CCOc1cccc(-n2cc(C(=O)N3CCN(c4cc(C(=O)O)c5ccccc5c4)C[C@@H]3C(=O)NC(C)C)nc2-c2ccc(C)cc2)c1 | 
25 | 0.13 | 74 | 0.08 | CCOc1cccc(-n2cc(C(=O)N3CCN(c4cc(C(=O)O)c5ccccc5c4)C[C@@H]3CNC(=O)NC)nc2-c2ccc(C)cc2)c1 | 

— ChEMBL document CHEMBL1157349, “2-Substituted piperazine-derived imidazole carboxamides as potent and selective CCK1R agonists for the treatment of obesity” (Bioorg Med Chem Lett, 2008)
